Experiments:
Format in all cases: nucleic-acid assay
Nucleic Acid [1] = experiment: Binding affinity to 5'-GCTAAAAAGATAGAGAGATCG-3'/5'- CGATCTCTCTATCTTTTTAGC-3' double stranded DNA assessed as melting temperature at 1.5 uM in sodium phosphate buffer at pH 7 by UV spectrophotometric analysis
Outline: (§1)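 UV melting of triplexes between each modified TFO and the 21-bp duplex target, in 7 mM sodium phosphate buffer (pH 7.0), 140 mM KCl and 10 mM MgCl₂. Each oligonucleotide at 1.5 µM final. Absorbance followed at 260 nm from 5 °C to 85 °C, scanned at 0.5 °C/min, to give Tm.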

Nucleic Acid [2] = experiment: Binding affinity to 5'-GCTAAAAAGAGAGAGAGATCG-3'/5'- CGATCTCTCTCTCTTTTTAGC-3' double stranded DNA assessed as melting temperature at 1.5 uM in sodium phosphate buffer at pH 7 by UV spectrophotometric analysis; outline: as §1
Nucleic Acid [3] = experiment: Binding affinity to5'-GCTAAAAAGACAGAGAGATCG-3'/5'- CGATCTCTCTGTCTTTTTAGC-3' double stranded DNA assessed as melting temperature at 1.5 uM in sodium phosphate buffer at pH 7 by UV spectrophotometric analysis; outline: as §1
Nucleic Acid [4] = experiment: Binding affinity to 5'-GCTAAAAAGAAAGAGAGATCG-3'/5'- CGATCTCTCTTTCTTTTTAGC-3' double stranded DNA assessed as melting temperature at 1.5 uM in sodium phosphate buffer at pH 7 by UV spectrophotometric analysis; outline: as §1

Row | Tm (Nucleic Acid [1]) | Tm (Nucleic Acid [2]) | Tm (Nucleic Acid [3]) | Tm (Nucleic Acid [4]) | Structure (SMILES)
1 | 12 °C | < 10 °C | 19 °C | < 10 °C | Cc1cn([C@H]2C[C@H](OP(=O)(O)OC[C@H]3O[C@@H](n4cc(C)c(=O)[nH]c4=O)C[C@@H]3OP(=O)(O)OC[C@H]3O[C@@H](n4cc(C)c(N)nc4=O)C[C@@H]3OP(=O)(O)OC[C@H]3O[C@@H](n4cc(C)c(=O)[nH]c4=O)C[C@@H]3OP(=O)(O)OC[C@H]3O[C@@H](n4cc(C)c(N)nc4=O)C[C@@H]3OP(=O)(O)OC[C@H]3O[C@@H](n4cc(C)c(=O)[nH]c4=O)C[C@@H]3OP(=O)(O)OC[C@H]3O[C@@H](c4cn(Cc5ccccc5)nn4)C[C@@H]3OP(=O)(O)OC[C@H]3O[C@@H](n4cc(C)c(=O)[nH]c4=O)C[C@@H]3OP(=O)(O)OC[C@H]3O[C@@H](n4cc(C)c(N)nc4=O)C[C@@H]3OP(=O)(O)OC[C@H]3O[C@@H](n4cc(C)c(=O)[nH]c4=O)C[C@@H]3OP(=O)(O)OC[C@H]3O[C@@H](n4cc(C)c(=O)[nH]c4=O)C[C@@H]3OP(=O)(O)OC[C@H]3O[C@@H](n4cc(C)c(=O)[nH]c4=O)C[C@@H]3OP(=O)(O)OC[C@H]3O[C@@H](n4cc(C)c(=O)[nH]c4=O)C[C@@H]3OP(=O)(O)OC[C@H]3O[C@@H](n4cc(C)c(=O)[nH]c4=O)C[C@@H]3O)[C@@H](COP(=O)(O)O[C@H]3C[C@H](n4cc(C)c(=O)[nH]c4=O)O[C@@H]3CO)O2)c(=O)nc1N
2 | 14 °C | < 10 °C | 20 °C | 14 °C | CC(=O)NCCn1cc([C@H]2C[C@H](OP(=O)(O)OC[C@H]3O[C@@H](n4cc(C)c(=O)[nH]c4=O)C[C@@H]3OP(=O)(O)OC[C@H]3O[C@@H](n4cc(C)c(N)nc4=O)C[C@@H]3OP(=O)(O)OC[C@H]3O[C@@H](n4cc(C)c(=O)[nH]c4=O)C[C@@H]3OP(=O)(O)OC[C@H]3O[C@@H](n4cc(C)c(=O)[nH]c4=O)C[C@@H]3OP(=O)(O)OC[C@H]3O[C@@H](n4cc(C)c(=O)[nH]c4=O)C[C@@H]3OP(=O)(O)OC[C@H]3O[C@@H](n4cc(C)c(=O)[nH]c4=O)C[C@@H]3OP(=O)(O)OC[C@H]3O[C@@H](n4cc(C)c(=O)[nH]c4=O)C[C@@H]3O)[C@@H](COP(=O)(O)O[C@H]3C[C@H](n4cc(C)c(=O)[nH]c4=O)O[C@@H]3COP(=O)(O)O[C@H]3C[C@H](n4cc(C)c(N)nc4=O)O[C@@H]3COP(=O)(O)O[C@H]3C[C@H](n4cc(C)c(=O)[nH]c4=O)O[C@@H]3COP(=O)(O)O[C@H]3C[C@H](n4cc(C)c(N)nc4=O)O[C@@H]3COP(=O)(O)O[C@H]3C[C@H](n4cc(C)c(=O)[nH]c4=O)O[C@@H]3COP(=O)(O)O[C@H]3C[C@H](n4cc(C)c(N)nc4=O)O[C@@H]3COP(=O)(O)O[C@H]3C[C@H](n4cc(C)c(=O)[nH]c4=O)O[C@@H]3CO)O2)nn1
3 | 13 °C | < 10 °C | 21 °C | < 10 °C | Cc1ccc(-n2cc([C@H]3C[C@H](OP(=O)(O)OC[C@H]4O[C@@H](n5cc(C)c(=O)[nH]c5=O)C[C@@H]4OP(=O)(O)OC[C@H]4O[C@@H](n5cc(C)c(N)nc5=O)C[C@@H]4OP(=O)(O)OC[C@H]4O[C@@H](n5cc(C)c(=O)[nH]c5=O)C[C@@H]4OP(=O)(O)OC[C@H]4O[C@@H](n5cc(C)c(=O)[nH]c5=O)C[C@@H]4OP(=O)(O)OC[C@H]4O[C@@H](n5cc(C)c(=O)[nH]c5=O)C[C@@H]4OP(=O)(O)OC[C@H]4O[C@@H](n5cc(C)c(=O)[nH]c5=O)C[C@@H]4OP(=O)(O)OC[C@H]4O[C@@H](n5cc(C)c(=O)[nH]c5=O)C[C@@H]4O)[C@@H](COP(=O)(O)O[C@H]4C[C@H](n5cc(C)c(=O)[nH]c5=O)O[C@@H]4COP(=O)(O)O[C@H]4C[C@H](n5cc(C)c(N)nc5=O)O[C@@H]4COP(=O)(O)O[C@H]4C[C@H](n5cc(C)c(=O)[nH]c5=O)O[C@@H]4COP(=O)(O)O[C@H]4C[C@H](n5cc(C)c(N)nc5=O)O[C@@H]4COP(=O)(O)O[C@H]4C[C@H](n5cc(C)c(=O)[nH]c5=O)O[C@@H]4COP(=O)(O)O[C@H]4C[C@H](n5cc(C)c(N)nc5=O)O[C@@H]4COP(=O)(O)O[C@H]4C[C@H](n5cc(C)c(=O)[nH]c5=O)O[C@@H]4CO)O3)nn2)cc1

Further lines, the compound ahead of its results:

Row | Structure (SMILES) | Tm (Nucleic Acid [1]) | Tm (Nucleic Acid [2]) | Tm (Nucleic Acid [3]) | Tm (Nucleic Acid [4])
4 | Cc1cn([C@H]2C[C@H](OP(=O)(O)OC[C@H]3O[C@@H](n4cc(C)c(=O)[nH]c4=O)C[C@@H]3OP(=O)(O)OC[C@H]3O[C@@H](n4cc(C)c(N)nc4=O)C[C@@H]3OP(=O)(O)OC[C@H]3O[C@@H](n4cc(C)c(=O)[nH]c4=O)C[C@@H]3OP(=O)(O)OC[C@H]3O[C@@H](n4cc(C)c(N)nc4=O)C[C@@H]3OP(=O)(O)OC[C@H]3O[C@@H](n4cc(C)c(=O)[nH]c4=O)C[C@@H]3OP(=O)(O)OC[C@H]3O[C@@H](c4cn(-c5ccc(N)cc5)nn4)C[C@@H]3OP(=O)(O)OC[C@H]3O[C@@H](n4cc(C)c(=O)[nH]c4=O)C[C@@H]3OP(=O)(O)OC[C@H]3O[C@@H](n4cc(C)c(N)nc4=O)C[C@@H]3OP(=O)(O)OC[C@H]3O[C@@H](n4cc(C)c(=O)[nH]c4=O)C[C@@H]3OP(=O)(O)OC[C@H]3O[C@@H](n4cc(C)c(=O)[nH]c4=O)C[C@@H]3OP(=O)(O)OC[C@H]3O[C@@H](n4cc(C)c(=O)[nH]c4=O)C[C@@H]3OP(=O)(O)OC[C@H]3O[C@@H](n4cc(C)c(=O)[nH]c4=O)C[C@@H]3OP(=O)(O)OC[C@H]3O[C@@H](n4cc(C)c(=O)[nH]c4=O)C[C@@H]3O)[C@@H](COP(=O)(O)O[C@H]3C[C@H](n4cc(C)c(=O)[nH]c4=O)O[C@@H]3CO)O2)c(=O)nc1N | 18 °C | < 10 °C | 23 °C | 12 °C
5 | Cc1cn([C@H]2C[C@H](OP(=O)(O)OC[C@H]3O[C@@H](n4cc(C)c(=O)[nH]c4=O)C[C@@H]3OP(=O)(O)OC[C@H]3O[C@@H](n4cc(C)c(N)nc4=O)C[C@@H]3OP(=O)(O)OC[C@H]3O[C@@H](n4cc(C)c(=O)[nH]c4=O)C[C@@H]3OP(=O)(O)OC[C@H]3O[C@@H](n4cc(C)c(N)nc4=O)C[C@@H]3OP(=O)(O)OC[C@H]3O[C@@H](n4cc(C)c(=O)[nH]c4=O)C[C@@H]3OP(=O)(O)OC[C@H]3O[C@@H](c4cn(-c5cccc(O)c5)nn4)C[C@@H]3OP(=O)(O)OC[C@H]3O[C@@H](n4cc(C)c(=O)[nH]c4=O)C[C@@H]3OP(=O)(O)OC[C@H]3O[C@@H](n4cc(C)c(N)nc4=O)C[C@@H]3OP(=O)(O)OC[C@H]3O[C@@H](n4cc(C)c(=O)[nH]c4=O)C[C@@H]3OP(=O)(O)OC[C@H]3O[C@@H](n4cc(C)c(=O)[nH]c4=O)C[C@@H]3OP(=O)(O)OC[C@H]3O[C@@H](n4cc(C)c(=O)[nH]c4=O)C[C@@H]3OP(=O)(O)OC[C@H]3O[C@@H](n4cc(C)c(=O)[nH]c4=O)C[C@@H]3OP(=O)(O)OC[C@H]3O[C@@H](n4cc(C)c(=O)[nH]c4=O)C[C@@H]3O)[C@@H](COP(=O)(O)O[C@H]3C[C@H](n4cc(C)c(=O)[nH]c4=O)O[C@@H]3CO)O2)c(=O)nc1N | 14 °C | < 10 °C | 21 °C | < 10 °C
6 | Cc1cn([C@H]2C[C@H](OP(=O)(O)OC[C@H]3O[C@@H](n4cc(C)c(=O)[nH]c4=O)C[C@@H]3OP(=O)(O)OC[C@H]3O[C@@H](n4cc(C)c(N)nc4=O)C[C@@H]3OP(=O)(O)OC[C@H]3O[C@@H](n4cc(C)c(=O)[nH]c4=O)C[C@@H]3OP(=O)(O)OC[C@H]3O[C@@H](n4cc(C)c(N)nc4=O)C[C@@H]3OP(=O)(O)OC[C@H]3O[C@@H](n4cc(C)c(=O)[nH]c4=O)C[C@@H]3OP(=O)(O)OC[C@H]3O[C@@H](c4cn(-c5cccnc5O)nn4)C[C@@H]3OP(=O)(O)OC[C@H]3O[C@@H](n4cc(C)c(=O)[nH]c4=O)C[C@@H]3OP(=O)(O)OC[C@H]3O[C@@H](n4cc(C)c(N)nc4=O)C[C@@H]3OP(=O)(O)OC[C@H]3O[C@@H](n4cc(C)c(=O)[nH]c4=O)C[C@@H]3OP(=O)(O)OC[C@H]3O[C@@H](n4cc(C)c(=O)[nH]c4=O)C[C@@H]3OP(=O)(O)OC[C@H]3O[C@@H](n4cc(C)c(=O)[nH]c4=O)C[C@@H]3OP(=O)(O)OC[C@H]3O[C@@H](n4cc(C)c(=O)[nH]c4=O)C[C@@H]3OP(=O)(O)OC[C@H]3O[C@@H](n4cc(C)c(=O)[nH]c4=O)C[C@@H]3O)[C@@H](COP(=O)(O)O[C@H]3C[C@H](n4cc(C)c(=O)[nH]c4=O)O[C@@H]3CO)O2)c(=O)nc1N | 15 °C | 15 °C | 24 °C | 12 °C
7 | Cc1cn([C@H]2C[C@H](OP(=O)(O)OC[C@H]3O[C@@H](n4cc(C)c(=O)[nH]c4=O)C[C@@H]3OP(=O)(O)OC[C@H]3O[C@@H](n4cc(C)c(N)nc4=O)C[C@@H]3OP(=O)(O)OC[C@H]3O[C@@H](n4cc(C)c(=O)[nH]c4=O)C[C@@H]3OP(=O)(O)OC[C@H]3O[C@@H](n4cc(C)c(N)nc4=O)C[C@@H]3OP(=O)(O)OC[C@H]3O[C@@H](n4cc(C)c(=O)[nH]c4=O)C[C@@H]3OP(=O)(O)OC[C@H]3O[C@@H](c4cn(-c5ccccc5C(=O)O)nn4)C[C@@H]3OP(=O)(O)OC[C@H]3O[C@@H](n4cc(C)c(=O)[nH]c4=O)C[C@@H]3OP(=O)(O)OC[C@H]3O[C@@H](n4cc(C)c(N)nc4=O)C[C@@H]3OP(=O)(O)OC[C@H]3O[C@@H](n4cc(C)c(=O)[nH]c4=O)C[C@@H]3OP(=O)(O)OC[C@H]3O[C@@H](n4cc(C)c(=O)[nH]c4=O)C[C@@H]3OP(=O)(O)OC[C@H]3O[C@@H](n4cc(C)c(=O)[nH]c4=O)C[C@@H]3OP(=O)(O)OC[C@H]3O[C@@H](n4cc(C)c(=O)[nH]c4=O)C[C@@H]3OP(=O)(O)OC[C@H]3O[C@@H](n4cc(C)c(=O)[nH]c4=O)C[C@@H]3O)[C@@H](COP(=O)(O)O[C@H]3C[C@H](n4cc(C)c(=O)[nH]c4=O)O[C@@H]3CO)O2)c(=O)nc1N | 15 °C | 12 °C | 17 °C | < 10 °C

From ChEMBL document CHEMBL1949561, “Synthesis and triplex-forming ability of oligonucleotides bearing 1-substituted 1H-1,2,3-triazole nucleobases” (Bioorg Med Chem, 2011)
